An excerpt weighted towards active compounds, which were near 2.5% of everything screened.
NR2E3 ag-1: activates human photoreceptor nuclear receptor NR2E3; Q9Y5X4; GST-NR2E3/biotin-RetCOR TR-FRET, 1536-well; inhibition of corepressor binding, % at 4.78 µM; 0.12% of 320,000 active; AID 2300;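 active means percent inhibition above the cutoff of mean plus 3 SD of all tested compounds, set per screening campaign, cut at about 20% in these data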
Target sequence (Q9Y5X4 whole entry, looked up): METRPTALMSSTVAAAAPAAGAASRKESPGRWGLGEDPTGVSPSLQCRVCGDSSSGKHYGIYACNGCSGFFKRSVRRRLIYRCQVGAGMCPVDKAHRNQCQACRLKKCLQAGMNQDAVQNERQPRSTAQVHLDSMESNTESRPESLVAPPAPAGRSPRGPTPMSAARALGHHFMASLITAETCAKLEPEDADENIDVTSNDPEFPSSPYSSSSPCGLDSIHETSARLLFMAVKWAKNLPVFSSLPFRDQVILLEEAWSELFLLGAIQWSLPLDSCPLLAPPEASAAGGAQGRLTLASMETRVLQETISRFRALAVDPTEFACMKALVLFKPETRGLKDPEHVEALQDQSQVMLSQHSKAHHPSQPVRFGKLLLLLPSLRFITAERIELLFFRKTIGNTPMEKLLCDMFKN
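System: GST-NR2E3 and biotin-RetCOR proteins; probe or stimulus: 7 nM biotin-RetCOR; doses: compound at 4.8 µM, single dose; schedule: Compound–protein incubation for 5 h at 4 °C; detection: time-resolved FRET; read-out: percent inhibition; controls: biotin wells as high control, 0.6% DMSO wells as low control; format: 1536-well plates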
NR2E3 ag-2: agonists of human NR2E3 nuclear receptor. Q9Y5X4. CHO-S Gal4-NCOR/VP16-NR2E3 two-hybrid, luciferase. inhibition of corepressor binding, % at 3.98 µM. 0.35% of 360,000 active. AID 602229;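 active means inhibition above the mean of all tested compounds plus 3 SD, cut at about 70% in these data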;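 further: higher means lower luciferase signal from less NR2E3 corepressor binding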
NadD inh: NadD (S. aureus) enzyme inhibition | AID 602399 | 0.78% of 360,000 active | inhibition, % at 20 µM | purified NadD enzyme, colorimetric absorbance read-out; in the data active means inhibition above about 26%
MsrA inhibitor: bovine MsrA inhibition | purified bovine MsrA, absorbance read-out | inhibition, % at 15.5 µM | 0.75% of 360,000 active | AID 651718; in the data active means inhibition above about 4.5%
GalR3 antag: antagonists of human GalR3; AID 651719; inhibition, % at 3 µM; HEK293 GalR3-CNG cAMP membrane potential fluorescence; galR3 body fused to GalR1 C-terminus; O60755; 0.44% of 360,000 active;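 active means inhibition above the screen-wide average plus 3 SD, cut at about 13% in these data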;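 further: forskolin and galanin both at EC90 stimulate the cells; cAMP rise reported by CNG channel membrane potential dye signal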
bovine MsrA act: bovine methionine sulfoxide reductase A activation; 0.3% of 360,000 active; activation, % at 10.6 µM; purified bovine MsrA, absorbance read-out; in the data active means activation above about 7.5%
NadD inh conf: NadD (S. aureus) inhibition, single concentration confirmation | inhibition, % at 20 µM | 13% of 2,000 active | shares compounds with NadD inh | purified S. aureus NadD, colorimetric enzyme assay; in the data active means inhibition mostly above about 42%, no sharp cut-off; inactive means mostly below about 42%
Of the large screens only hits and unclear results are named; the others gave an inactive call (follow-up assays come after a bar, where shown).

O=C(COC(=O)c1ccc(NS(=O)(=O)c2cccs2)cc1)NCc1ccco1	NadD inh 30.2 (no result: MsrA inhibitor, GalR3 antag) | NadD inh conf inactive
CC(C)(C)S(=O)N1Cc2cc(C(=O)NCc3ccc4c(c3)OCO4)nc(-c3cccc(-c4cc5ccccc5o4)c3)c2[C@@H]1CCO (stereo not given in full)	NadD inh 33 (no result: NR2E3 ag-1) | NadD inh conf inactive
COc1cc(/C=N/NC(N)=O)cc(Br)c1OCc1ccccc1C	none
CCOC(=O)CON1C(=O)C(=O)N(OCC(=O)OCC)C2CCCCC21 (stereo not given)	none
COc1cc(C#Cc2c(-c3cncn3C)n(C)c3ccc(-c4ccc(OC)c(OC)c4)cc23)cc(OC)c1	NadD inh 38 | NadD inh conf inactive
CC(C)c1ccc2oc(-c3ccc(NC(=O)c4ncn[nH]4)cc3)nc2c1	NadD inh 38.7 (no result: NR2E3 ag-2, bovine MsrA act) | NadD inh conf inactive
O=C(Nc1ccc(N2CCOCC2)cc1)c1ccc(Cl)c(S(=O)(=O)N2CCCC2)c1	none
Cc1ccc(OCc2ccc(C(=O)Nc3nc4ccccc4n3Cc3ccccc3)o2)c([N+](=O)[O-])c1	NadD inh 34 | NadD inh conf inactive
COc1ccc(N(CC(=O)N/N=C/c2ccc(-c3ccc([N+](=O)[O-])cc3)o2)S(=O)(=O)c2ccc(C)cc2)cc1Cl	NadD inh 40 | NadD inh conf inactive
O=C(Nc1cc(S(=O)(=O)N2CCOCC2)ccc1O)c1ccc(S(=O)(=O)N2CCCCC2)cc1	none (no result: NR2E3 ag-1)
NNC(=O)c1oc2nc(-c3ccccc3)cc(-c3ccccc3)c2c1N	NadD inh 31.2 | NadD inh conf inactive
Cc1cc(Br)ccc1SCC(=O)OCC(=O)Nc1ccc2[nH]c(=O)[nH]c2c1	none
CC(C)(C)OC(=O)CC[C@@H](C(=O)NCCCCCCCCCCC(=O)N1CCN(C(=O)OC(C)(C)C)CC1)n1cc(CCCCCNC(=O)OC(C)(C)C)nn1	NadD inh 32.0 | NadD inh conf inactive
O=C(NC(=S)Nc1ccc(N2CCCC2)cc1)c1ccccc1[N+](=O)[O-]	NadD inh 33 | NadD inh conf inactive
Cc1cccc(NS(=O)(=O)c2ccc3[nH]c(=O)cc(C(=O)OC(C)C(=O)Nc4ccc([N+](=O)[O-])cc4)c3c2)c1 (stereo not given)	NadD inh 43 | NadD inh conf inactive
Nc1nonc1-n1nnc(C(=O)N/N=C/c2ccc(Br)cc2)c1CSC1=NCCS1	NadD inh 31.9 | NadD inh conf inactive
COc1ccc(Cl)cc1C(=O)NNC(=S)NC(=O)c1cc(-c2ccc(Cl)cc2)nc2ccccc12	NadD inh 71.9 | NadD inh conf inactive
O=C(COc1ccc2ccccc2c1)N[C@@H](C(=O)O)c1ccc(O)cc1	none
O=C(NNc1ccccc1)c1ccccc1	none (no result: NR2E3 ag-1)
O=C(/C=C/c1ccc(Cl)c([N+](=O)[O-])c1)Nc1ccc(N2CCCC2)cc1	NadD inh 42 | NadD inh conf inactive
CCCCOc1ccc(C(=O)NCC(=O)NCC(c2cccs2)N2CCOCC2)cc1 (stereo not given)	none
CCOc1ccc(/C=C/C2=Cc3c(sc(NC(=O)CSc4n[nH]c(N)n4)c3C#N)C(C)(C)C2)cc1	NadD inh 58 | NadD inh conf inactive
N/C(=N\c1nc(CSc2ccc(Cl)cc2)cc(=O)[nH]1)Nc1cccc2ccccc12	NadD inh 27 | NadD inh conf inactive
CCCCNC(=O)C1=C(N)C(C(=O)Nc2ccc(C)c(S(=O)(=O)N3CCCCC3)c2)SC1=Nc1ccc(C)cc1C (stereo not given)	NadD inh 40 | NadD inh conf inactive
COc1ccc(Cc2c(-c3ccco3)nc3ccc(Br)cn23)c(C)c1	NadD inh 58.9 (no result: NR2E3 ag-1) | NadD inh conf inactive
Cc1ccc(NC(=O)CSCC(=O)N(C)Cc2ccc(Cl)c(Cl)c2)cc1	none
CCc1cc(=O)oc2cc(C)c(CN3CCCC3)c(O)c12	none
C=CCNC(=O)C1CC(=O)N(c2ccc(OCC(=O)Nc3ccc(Cl)c(C(F)(F)F)c3)cc2)C1 (stereo not given)	none
COCC(=O)N[C@H]1C=C[C@@H](CC(=O)OC)O[C@@H]1CO	none (no result: NR2E3 ag-1, NR2E3 ag-2, NadD inh, bovine MsrA act)
Cc1ccc2cc(C=O)c(N3CCOCC3)nc2c1C	none
CC1CCc2c(sc(NC(=O)Cn3nc(C(=O)O)c4ccccc4c3=O)c2C#N)C1 (stereo not given)	NadD inh 38.6 | NadD inh conf inactive
Cc1ccc(N=C2SC(C(=O)Nc3ccc(OC(F)(F)F)cc3)C(N)=C2C(=O)Nc2c(C)cc(C)cc2C)cc1 (stereo not given)	NadD inh 33 | NadD inh conf inactive
Nc1[nH]c(C(=O)c2ccccc2)c(-c2ccccc2Br)c1C(=O)NCc1ccc(-c2ccccc2)cc1	NadD inh 36 (no result: NR2E3 ag-1) | NadD inh conf 50
Cc1cc(C)c(CN2CCC(n3nccc3NC(=O)C3CCOC3)CC2)cc1C (stereo not given)	none
Cc1ccc(-n2sc3ccccc3c2=O)cc1S(=O)(=O)N1CCCCC1	none
CCN(Cc1ccccc1)S(=O)(=O)c1ccc(C(=O)Nc2nnc(-c3ccccc3OC)o2)cc1	NadD inh 54 | NadD inh conf 26
CC(C)c1ccc(/C=C2\SC(=O)N(CC(=O)NCCCn3ccnc3)C2=O)cc1	NadD inh 33.6 | NadD inh conf inactive
O=C(Nc1ccc2oc(-c3cccc4ccccc34)nc2c1)c1ncn[nH]1	NadD inh 26.8 | NadD inh conf inactive
CCOC(=O)N1CCN(C2=C(NS(=O)(=O)c3ccc(Br)cc3)C(=O)c3ccccc3C2=O)CC1	none (no result: NR2E3 ag-1)
O=C(/C=C/NNC(=O)c1cccc(Br)c1)c1cccc(Br)c1	NadD inh 30 | NadD inh conf inactive
Cc1ccc(Cl)cc1N1CCN(S(=O)(=O)c2c(C)nc3scc(C)n3c2=O)CC1	none
CCc1cccc(C)c1NC(=O)Cn1nc(C)n2cccc2c1=O	none
COc1ccc(Cc2c(-c3ccco3)nc3ccc(Cl)cn23)c(C)c1	NadD inh 42.2 (no result: NR2E3 ag-1) | NadD inh conf inactive
CC(C)=CCC/C(C)=C/Cc1c(O)ccc(C(=O)/C=C/c2ccc(O)cc2)c1O	none
CCOc1cc(-c2cc(-c3ccc(C)o3)nc(N)c2C#N)ccc1O	none

Assay outcomes: PubChem, several laboratories
